# High-throughput results as filed in PubChem BioAssay.
# CAL PDZ FP-1 = CAL PDZ peptide-binding inhibitors, primary screen, biochemical, fluorescence polarization, Cer-tagged CAL PDZ, HTS | purified CAL PDZ, TMR-peptide fluorescence polarization, 1 h | inhibition, % at 20 µM | actives 0.02% (n = 330,000) | AID 504414, 2011;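 active = highest replicate inhibition of at least 40%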;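 note: plate controls were DMSO neutral control wells for no effect and unlabeled competitor peptide control wells for full effect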
#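 Assay system – tagged CAL PDZ protein CerCALP, purified · Timing – 1 h at RT · Compound – single point, 20 µM · Measured by – fluorescence polarization from S- and P-plane intensities, G-factor corrected · Evaluation – inhibition from polarization loss · Probe or stimulus – TMR reporter peptide T*-PRC34 · Buffer or medium – pH 7.4 phosphate-saline buffer, reducing agent, detergent, IgG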
# PGC1a acetyl inh = inhibitors of PGC1a acetylation signal, primary screen, cell-based, U2OS, AlphaScreen, inhibitor mode. inhibition, % at 15.6 µM. actives 0.17% (n = 350,000). AID 651687, 2012. AlphaScreen anti-acetyl-lysine; with virally co-expressed GCN5 acetyltransferase;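 active = every replicate shows inhibition of at least 40%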;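 note: 0% = neutral control wells and 100% = positive control wells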
# F508del corr = F508del CFTR correction, initial screen, CFBE line, single point; CFBE cells, YFP halide quenching; stimulated with forskolin plus potentiator P3; % fluorescence drop versus neutral controls; activity (quench increase), % at 7.58 µM; actives 0.36% (n = 350,000); AID 720511, 2013;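 active = mean added fluorescence quench of at least 8% versus neutral control, with both replicates also reaching 8%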;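 note: cells transiently co-express mutant CFTR-F508del with the halide-sensitive YFP; corrector assay measuring rescue of mutant channel to the surface after 24 h compound exposure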
# ARNT-TACC3 inh = disruptors of ARNT/TACC3 protein interaction, primary screen, biochemical, AlphaScreen, single concentration. AID 623870, 2012. AlphaScreen His-ARNT PAS-B/GST-TACC3 binding, luminescence; TACC3 fragment carries E629A point mutation. Transforming acidic coiled-coil-containing protein 3 (Homo sapiens), Q9Y6A5. actives 0.66% (n = 390,000). inhibition, % at 9.99 µM;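 active = mean inhibition of replicates at least 50% and at least half of replicates each reaching 50%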;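 note: 0% = complete ARNT plus TACC3 wells and 100% = ARNT alone without TACC3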
# CAL PDZ FP-2 = untagged CAL PDZ binding inhibitors, primary screen, biochemical, fluorescence polarization, HTS; Golgi-associated PDZ and coiled-coil motif-containing protein (Homo sapiens), Q9HD26; inhibition, % at 24.9 µM; actives 0.92% (n = 300,000); AID 602252, 2012; purified CAL PDZ, TMR-peptide fluorescence polarization, 1 h;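 active = mean inhibition of at least 30% with at least half of replicates also reaching 30%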;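 note: 0% = DMSO neutral control and 100% = excess unlabeled competitor peptide PRC23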
# miR-122 sensor = miR-122 Renilla sensor signal increase in Huh7, primary screen, miR-122 inhibitor project, cell-based, single point, plate reader | Huh7 miR-122 Renilla luciferase sensor, 48 h; neutral wells = 0, positive control = 100 | activation (reporter increase), % at 12.5 µM | actives 0.3% (n = 340,000);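 active = mean replicate activation score at least 90 and every replicate individually at or above 90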;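 note: higher luciferase means less miR-122 activity so hits act as miR-122 inhibitors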
# ARNT Alpha ctr-1 = AlphaScreen signal interference compounds, dose response, artefact control for ARNT-TACC3 interaction inhibitor project, biochemical, luminescence, cherry-pick. shares compounds with ARNT-TACC3 inh. His-ARNT PASB-GST AlphaScreen artifact counter-screen. AC50, µM (highest dose often 68 µM), for inactives: at the top dose activity change, negative = signal decrease. actives 50% (n = 1,200);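 active = every separate test run was called active for a drop in luminescence, with AC50 within twice the top valid dose, actives reach about 71 µM in these data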
# ARNT Alpha ctr-2 = AlphaScreen signal interference by compounds, dose response, artefact control for ARNT/TACC3 disruptor project, biochemical, dual-tagged ARNT, dry powder | AID 720564, 2013 | actives 70% (n = 45) | AC50, µM | shares compounds with ARNT-TACC3 inh | Dual-tagged His-ARNT PASB-GST AlphaScreen artifact counter-screen;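 active = luminescence drop, with half-maximal potency fitted within twice the sample's top valid dose, cut at about 70 µM in these data; inactive = the rest, including signal moving the wrong way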
# Starred values were filed as active, the others as inactive; · = no result given; + = active, no number; [ ] = remark or other dose. Shown are actives, neighbours in structure and some others; about 1.7% of the full set was active somewhere.
SMILES,CAL PDZ FP-1,PGC1a acetyl inh,F508del corr,ARNT-TACC3 inh,CAL PDZ FP-2,miR-122 sensor,ARNT Alpha ctr-1,others
O=S(=O)(N[C@@H]1CC[C@H](CCn2cc(-c3ccccn3)nn2)O[C@@H]1CO)c1cccc(Cl)c1,·,1.2,1.2,66.4*,·,3.5[16.7 µM],31.4µM*,
Oc1ccc(C2=Nn3c(nnc3-c3ccco3)SC2)cc1O,-2.4,17.0,·,69.6*,-10.3,7.4,-34.5%,
CCC(=O)OCC(=O)N=c1sccn1Cc1ccccc1Cl,0.5,3.7,-1.1,-4.7,3.4,0.4,·,
C[C@H](CO)N1C[C@H](C)[C@@H](CN(C)S(C)(=O)=O)Oc2ccc(NC(=O)Cc3ccccc3)cc2CC1=O,·,17.0,-1.9,-5.2,·,0.4[16.7 µM],·,
O=C(c1cccc(S(=O)(=O)N2CCCC2)c1)N1CCCC(C(F)(F)F)C1 (stereo not given),0.0,0.6,1.6,-17.0,-1.6,-0.9,·,
COc1cccc(C(=O)Nc2nnc(-c3cccs3)o2)c1,-0.5,8.4,-3.2,51.8*,·,-1.1,66.5µM*,
CC(=O)/C(C#N)=C1\NC(=O)C(Cc2ccccc2)S1 (stereo not given),-0.7,-1.6,·,·,-2.6,1.8,·,
COc1nc(OC)nc(N2CCC(C(=O)NCc3ccco3)CC2)n1,-0.7,-7.1,·,-1.7,3.2,37.8,·,
O=S(=O)(N[C@@H]1CC[C@@H](CCn2cc(-c3ccccn3)nn2)O[C@H]1CO)c1cccc(Cl)c1,·,-8.9,2.2,65.5*,·,-0.5[16.7 µM],41.2µM*,
CCC(=O)Nc1nnc(SCC(=O)Nc2cccc(Cl)c2)s1,-1.3,·,0.2,-7.3,-0.7,·,·,
Cc1ccc(C)c(S(=O)(=O)N2CCCOC2CNC(=O)C(=O)NCCCn2ccnc2)c1 (stereo not given),0.0,·,·,55.9*,-4.5,·,-6.6%,
C[C@H]1CN([C@@H](C)CO)C(=O)Cc2cc(NC(=O)CCN3CCOCC3)ccc2O[C@@H]1CN(C)S(=O)(=O)c1ccc(F)cc1,·,2.7,-4.4,-4.1,·,0.8[16.7 µM],·,
CN(CC1COCCO1)C(=O)c1cc(COc2c(F)cccc2F)on1 (stereo not given),-1.5,0.5,-1.4,7.6,-0.2,-1.4,·,
Cc1ccccc1Nc1nnc(SCC(=O)NC(=O)NCc2ccco2)s1,-2.3,5.4,·,62.4*,-2.8,-1.1,-12.3%,
COc1cc(C(c2sc3nc(C)nn3c2O)N2CCOCC2)cc(OC)c1OC (stereo not given),-0.9,·,-0.7,-1.4,·,·,·,
Oc1c(Br)cccc1/C=N/c1ncn[nH]1,0.5,-5.5,-2.1,51.3*,0.1,-5.6,-0.8%,
CCN1CCN(c2ccc(NC(=O)c3cccc(S(=O)(=O)N4CCCC4)c3)cc2)CC1,-0.6,-1.4,1.5,56.2*,-7.3,0.8,-4.1%,
COCC(=O)N(C)C[C@@H]1Oc2ncc(C#CC3(O)CCCC3)cc2C(=O)N([C@@H](C)CO)C[C@H]1C,·,-3.6,1.3,-5.9,·,14.0[16.7 µM],·,
Cc1ccc(C(=O)Oc2ccc(/C=C3\C(=N)N4N=C(N5CCOCC5)SC4=NC3=O)cc2)cc1,-0.7,·,1.1,56.3*,-5.6,·,-27.0%,
CC1=CC(C)(C)N(C(=O)C(C)N2C(=O)c3ccccc3C2=O)c2ccc(C)cc21 (stereo not given),-1.0,·,·,+,1.5,·,-21.8%,
COc1ccccc1C(=O)Nc1ccc2c(c1)C(=O)N(C)C[C@H](OC)[C@H](C)CN[C@H](C)CO2,·,-4.2,-1.0,-3.1,·,-2.7[16.7 µM],·,
COc1ccc(-n2nc(C(=O)NCC(=O)O)c3ccccc3c2=O)cc1,0.2,-0.9,-1.2,0.6,0.6,0.0,·,
CC(C)NC(=O)Nc1ccc2c(c1)CC(=O)N([C@H](C)CO)C[C@@H](C)[C@@H](CN(C)Cc1ccc(Oc3ccccc3)cc1)O2,·,-6.2,-2.1,+,·,96.6*[16.7 µM],70.9µM*,
C/C=C/c1ccc2c(c1)O[C@@H](CN(C)C(=O)CN1CCOCC1)[C@@H](C)CN([C@H](C)CO)S2(=O)=O,·,-3.8,-3.4,-3.5,·,3.7[16.7 µM],·,
COc1ccc2cc1Oc1ccc(cc1)C[C@H]1c3cc(c(OC)cc3CCN1C)Oc1c(OC)c(OC)cc3c1[C@@H](C2)N(C)CC3,-5.1,13.0,0.3,30.1*,-2.8,-4.6,-21.3%,
SMILES,CAL PDZ FP-1,PGC1a acetyl inh,F508del corr,ARNT-TACC3 inh,CAL PDZ FP-2,miR-122 sensor,ARNT Alpha ctr-1,others
COc1ccc(N)c2c1C(=O)c1ccccc1C2=O,-1.3,·,·,40.4,·,1.2,·,
CO[C@H]1CN(C)C(=O)c2ccc(NC(C)=O)cc2OC[C@@H](C)N(C(=O)c2ccccn2)C[C@H]1C,·,7.8,-1.6,12.6,·,-9.8[16.7 µM],·,
Oc1ccc(CNC2Cc3ccccc3C2)c2cccnc12,·,·,·,·,·,·,2.41µM*,
CN(C)C(=O)c1cccc(-c2ccc3c(c2)[C@@H]2[C@@H](CCN2Cc2ccccc2F)[C@@H](CO)N3)c1,·,8.7,1.2,2.7,·,0.3[16.7 µM],·,
CCCN(CCC)c1nc(-c2ccccn2)nc2ccccc12,·,26.9,4.7,59.7*,-4.7,-11.1,-30.9%,
CC(C)COCc1ccc(O)c2ncccc12,-0.2,3.6,2.4,67.1*,1.9,·,17.6µM*,
O=C(O)COc1ccccc1/C=N/NC(=O)c1cccc(S(=O)(=O)Nc2cccc(Cl)c2)c1,-3.1,-19.6,1.9,51.7*,-4.7,0.0,71.2µM*,
Cc1ccc(-c2ccc3c(c2)O[C@@H](CN(C)C(=O)CC2CC2)[C@H](C)CN([C@H](C)CO)S3(=O)=O)cc1,·,3.0,1.2,-0.4,·,-7.9[16.7 µM],·,
O=C(CN1CCN(Cc2ccccc2)CC1)N=Nc1c(O)[nH]c2ccccc12,-3.0,·,·,3.9,2.3,·,·,
O=C(Oc1c(CN2CCOCC2)cc(Cl)c2cccnc12)c1cccs1,-0.6,22.2,6.2,64.8*,-1.1,-9.3,-21.0%,
O=C(C[C@@H]1CC[C@@H](NC(=O)c2ccccc2)[C@H](CO)O1)Nc1ccc(-c2ccccc2)cc1,·,8.4,-0.8,53.5*,·,1.3[16.7 µM],-8.4%[42 µM],
O=C(NC1CCCCC1)N[C@H]1C=C[C@@H](CC(=O)N2CCOCC2)O[C@H]1CO,·,3.8,-1.9,1.9,·,·,·,
COc1ccccc1NC(=O)CSc1ccc(-c2ccccn2)nn1,-2.9,·,8.1*,55.0*,-6.1,0.3,14.2µM*,
O=C(N[C@H]1CC[C@H](CCn2cc(-c3ccccn3)nn2)O[C@@H]1CO)c1cccnc1,·,-13.5,-0.3,82.5*,·,·,32.9µM*,
COc1cc(CNCc2ccccn2)ccc1OCc1c(Cl)cccc1Cl,-0.8,6.8,0.9,56.4*,-1.9,3.4,-35.8%,
